Measured values from ChEMBL document CHEMBL1128227, “Cosalane analogues with enhanced potencies as inhibitors of HIV-1 protease and integrase” (J Med Chem, 1995).
In brackets after ≈: the same amount, converted by molar mass.

Key:
[1] = system: MT4; assay: Cytotoxical effect against MT-4 cell lines was determined by reduction of cellular viability; type: functional; conditions: Homo sapiens
Summary of the method: (§1)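 Compounds tested as ammonium salts. Cytotoxicity in CEM-SS, MT-4 or PBL cultures taken from the reduction in cellular viability. Values are means of at least two separate experiments.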

[2] = species: Homo sapiens; assay: Cytotoxical effect against PBL cell lines was determined by reduction of cellular viability; type: functional; summary of the method: as §1
[3] = target: Human immunodeficiency virus type 1 integrase (Human immunodeficiency virus 1, UniProt Q7ZJM1); assay: Inhibition of HIV -1 Integrase
Human immunodeficiency virus type 1 integrase, sequence (Q7ZJM1 whole entry): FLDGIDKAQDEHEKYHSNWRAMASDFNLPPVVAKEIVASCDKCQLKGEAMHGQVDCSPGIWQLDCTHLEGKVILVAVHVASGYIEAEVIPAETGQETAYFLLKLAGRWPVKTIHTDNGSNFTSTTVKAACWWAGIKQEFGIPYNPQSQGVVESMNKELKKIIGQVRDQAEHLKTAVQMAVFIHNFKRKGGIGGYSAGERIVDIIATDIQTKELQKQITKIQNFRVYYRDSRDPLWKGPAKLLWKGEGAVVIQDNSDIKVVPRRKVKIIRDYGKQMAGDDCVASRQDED
Summary of the method: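 Purified HIV-1 integrase. 3'-processing and strand-transfer (integration) activities were measured with synthetic double-stranded oligonucleotides mimicking viral DNA ends. Compounds tested as ammonium salts. Values are means of at least two experiments.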

[4] = system: HEL; assay: Antiviral activity was determined against Vaccinia virus in HEL cells by measuring concentration required to reduce virus induced cytopathogenicity by 50%.; type: functional, cell-based; conditions: Homo sapiens
[5] = system: CCRF-CEM; assay: Cytotoxical effect against CEM cell lines was determined by reduction of cellular viability; type: functional; conditions: Homo sapiens; summary of the method: as §1
[6] = system: HEL; assay: Antiviral activity against HEL cells by measuring minimum cytotoxic concentration that causes a microscopically detectable alteration of normal cell morphology after 2 day of treatment.; type: functional; conditions: Homo sapiens, 48 h
[7] = system: HEL; assay: Antiviral activity was determined against Herpes simplex virus -1 TK- in HEL cells by measuring concentration required to reduce virus induced cytopathogenicity by 50%.; type: functional, cell-based; conditions: Homo sapiens
[8] = system: HEL; assay: Antiviral activity was determined against Herpes simplex virus -1 TK-/TK+ in HEL cells by measuring concentration required to reduce virus induced cytopathogenicity by 50%.; type: functional, cell-based; conditions: Homo sapiens
[9] = system: MT4; assay: Viral cytopathicity against HIV -I (HTLV-IIIb) strain determined in MT-4 cells; type: functional, cell-based; conditions: Homo sapiens
[10] = system: HEL; assay: Antiviral activity was determined against Vesicular stomatitis virus in HEL cells by measuring concentration required to reduce virus induced cytopathogenicity by 50%.; type: functional, cell-based; conditions: Homo sapiens
[11] = system: MOLT-4; assay: Giant cell formation between HIV-1 (HTLV-IIIB) infected HUT-78 cells and uninfected MOLT-4(clone-8)cells; type: functional, cell-based; conditions: Homo sapiens
Summary of the method: (§2)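 Syncytium assay: HUT-78 cells persistently infected with HIV-1 (HTLV-IIIB) or HIV-2 (LAV-2ROD) were co-cultured with uninfected MOLT-4 (clone 8) cells, and giant-cell formation was scored. Compounds tested as ammonium salts. Values are means of at least two experiments.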

[12] = system: HEL; assay: Antiviral activity was determined against Human cytomegalovirus (strain Davis) in HEL cells by measuring concentration required to reduce virus induced cytopathogenicity by 50%.; type: functional, cell-based
[13] = system: MOLT-4; assay: Giant cell formation between HIV-2 (LAV-2 rod) infected HUT-78 cells and uninfected MOLT-4(clone-8)cells; type: functional, cell-based; conditions: Homo sapiens; summary of the method: as §2
[14] = system: HEL; assay: Antiviral activity was determined against (Herpes simplex virus -2) by concentration required to reduce virus induced cytopathogenicity by 50%.; type: functional, cell-based; conditions: Homo sapiens
[15] = target: Human immunodeficiency virus type 1 protease (Human immunodeficiency virus 1, UniProt Q72874); assay: Inhibition of HIV -1 protease
Summary of the method: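 Purified HIV-1 protease with the peptide substrate Ala-Ser-Glu-Asn-Tyr-Pro-Ile-Val-Glu-amide. Cleavage quantified by reverse-phase HPLC. Compounds tested as ammonium salts. Values are means of at least two experiments.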

[16] = system: HEL; assay: Antiviral activity was determined against Herpes simplex virus -1 in HEL cells by measuring concentration required to reduce virus induced cytopathogenicity by 50%.; type: functional, cell-based; conditions: Homo sapiens
[17] = system: MT4; assay: Viral cytopathicity against HIV -2 (LAV-2 rod)strain determined in MT-4 cells; type: functional, cell-based; conditions: Homo sapiens
[18] = species: Homo sapiens; assay: Inhibition of p24 production in Peripheral blood lymphocytes; type: functional, organism-based
Summary of the method: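 Phytohemagglutinin-stimulated peripheral blood lymphocytes infected with HIV-1 WUJO. Read-out is virion-associated p24 production. Compounds tested as ammonium salts. Values are means of at least two experiments.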

[19] = system: HeLa; assay: Antiviral activity against HeLa cells by measuring minimum cytotoxic concentration that causes a microscopically detectable alteration of normal cell morphology after 2 day of treatment.; type: functional; conditions: Homo sapiens, 48 h
[20] = system: Vero; assay: Antiviral activity against Vero cells by measuring minimum cytotoxic concentration that causes a microscopically detectable alteration of normal cell morphology after 2 day of treatment.; type: functional; conditions: Chlorocebus sabaeus, 48 h
[21] = system: MDCK; assay: Antiviral activity was determined against Influenza virus A(strain Ishikawa) in MDCK cells by measuring concentration required to reduce virus induced cytopathogenicity by 50%.; type: functional, cell-based; conditions: Canis lupus familiaris
Summary of the method: (§3)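 Tested in MDCK cells, with compound applied right after infection and left on. Cytopathic effect of influenza A (Ishikawa) or B (Singapore) was read at day 5 pi. IC50 is the concentration halving cytopathogenicity, in µg/mL.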

[22] = system: Vero; assay: Antiviral activity was determined against Tacaribe virus in Vero cells by measuring concentration required to reduce virus induced cytopathogenicity by 50%.; type: functional, cell-based; conditions: Chlorocebus sabaeus
[23] = system: MDCK; assay: Antiviral activity against MDCK cells by measuring minimum cytotoxic concentration that causes a microscopically detectable alteration of normal cell morphology after 2 day of treatment.; type: functional; conditions: Canis lupus familiaris, 48 h
[24] = system: Vero; assay: Antiviral activity was determined against Junin virus in Vero cells by measuring concentration required to reduce virus induced cytopathogenicity by 50%.; type: functional, cell-based; conditions: Chlorocebus sabaeus
[25] = system: HeLa; assay: Antiviral activity was determined against Respiratory syncytial virus(strain Long) in HeLa cells by measuring concentration required to reduce virus induced cytopathogenicity by 50%.; type: functional, cell-based; conditions: Homo sapiens
Summary of the method: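 RSV cytopathicity in HeLa cells. Compound added immediately after virus infection and left in the culture. Virus-induced cytopathogenicity scored at day 5 post-infection. IC50 in μg/mL.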

[26] = system: MDCK; assay: Antiviral activity was determined against Influenza virus B(strain Singapore) MDCK cells by measuring concentration required to reduce virus induced cytopathogenicity by 50%.; type: functional, cell-based; conditions: Canis lupus familiaris; summary of the method: as §3

| Structure (SMILES) | CC50 [1] | CC50 [2] | IC50 [3] | IC50 [4] | CC50 [5] | MCC [6] | IC50 [7] | IC50 [8] | IC50 [9] | IC50 [10] | IC50 [11] | IC50 [12] | IC50 [13] | IC50 [14] | IC50 [15] | IC50 [16] | IC50 [17] | IC50 [18] | MCC [19] | MCC [20] | other results |
| --- | --- | --- | --- | --- | --- | --- | --- | --- | --- | --- | --- | --- | --- | --- | --- | --- | --- | --- | --- | --- | --- |
| CC(C)CCCC(C)[C@H]1CC[C@H]2[C@@H]3CCC4C[C@@H](CCC=C(c5cc(Cl)c(O)c(C(=O)O)c5)c5cc(Cl)c(O)c(C(=O)O)c5)CC[C@]4(C)[C@H]3CC[C@]12C (stereo not given in full) | > 125 µM | 67 µM | 25 µM | > 20 µg/mL | > 200 µM | > 100 µg/mL | > 20 µg/mL | 20 µg/mL (≈ 26 µM) | 1.8 µM | 10 µg/mL (≈ 13 µM) | 25 µM | 2.7 µg/mL (≈ 3.52 µM) | 25 µM | 7.4 µg/mL (≈ 9.64 µM) | 1.5 µM | 10 µg/mL (≈ 13 µM) | 4 µM | 33 µM | – | – | – |
| CC(C)CCCC(C)[C@H]1CC[C@H]2[C@@H]3CCC4CC(=C(c5cc(Cl)c(O)c(C(=O)O)c5)c5cc(Cl)c(O)c(C(=O)O)c5)CC[C@]4(C)[C@H]3CC[C@]12C (stereo not given in full) | 36.7 µM | 78 µM | > 100 µM | > 20 µg/mL | > 200 µM | > 50 µg/mL | > 20 µg/mL | > 20 µg/mL | 2.5 µM | > 20 µg/mL | 24 µM | 2.35 µg/mL (≈ 3.24 µM) | 24 µM | 12 µg/mL (≈ 16.5 µM) | 0.35 µM | > 20 µg/mL | 6 µM | 59.3 µM | 100 µg/mL | 200 µg/mL | IC50 [21]: 14 µg/mL (≈ 19.3 µM); IC50 [22]: 20 µg/mL (≈ 27.6 µM); MCC [23]: > 200 µg/mL; IC50 [24]: 16 µg/mL (≈ 22 µM); IC50 [25]: 20 µg/mL (≈ 27.6 µM); IC50 [26]: > 200 µg/mL |
| CC(CCC=C(c1cc(Cl)c(O)c(C(=O)O)c1)c1cc(Cl)c(O)c(C(=O)O)c1)[C@H]1CC[C@H]2[C@@H]3CC[C@@H]4CC(F)(F)CC[C@]4(C)[C@H]3CC[C@]12C (stereo not given in full) | 34 µM | 69.5 µM | 2.2 µM | 20 µg/mL (≈ 27.8 µM) | 38.5 µM | 50 µg/mL | > 20 µg/mL | > 20 µg/mL | 27.7 µM | > 20 µg/mL | 8 µM | 11 µg/mL (≈ 15.3 µM) | 24 µM | > 20 µg/mL | 0.39 µM | 20 µg/mL (≈ 27.8 µM) | 3.5 µM | 24 µM | 20 µg/mL | 20 µg/mL | IC50 [21]: > 12 µg/mL; IC50 [22]: > 5 µg/mL; MCC [23]: 12 µg/mL; IC50 [24]: > 5 µg/mL; IC50 [25]: 4 µg/mL (≈ 5.56 µM); IC50 [26]: > 12 µg/mL |
